14 molecules from ChEMBL document CHEMBL4732060, “Cytotoxic triterpenoid-safirinium conjugates target the endoplasmic reticulum” (Eur J Med Chem, 2021) can be followed below.

By EC50 is commonly meant the concentration giving half of the maximal effect.

In data set [1] the test system is A-375. Nature of the data set: Cytotoxicity against human A-375 cells assessed as reduction in cell viability upto 30 uM measured after 72 hrs by SRB assay. Conditions: dose microM <=30, time 72.0 hrs. The format is functional, cell-based. The procedure, abridged: (§1)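 Sulforhodamine B assay on human tumour lines A375 (epithelial melanoma), HT29 (colorectal adenocarcinoma), MCF-7 (breast adenocarcinoma), A2780 (ovarian carcinoma) and FaDu (squamous cell carcinoma). Non-malignant NIH 3T3 (mouse fibroblasts) and HEK293 (human embryonic kidney) cells were also tested. EC50 values are given as mean ± standard mean error.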
A general note: The SRB assay estimates cell density from bound dye.

Data set [2] has as its system A-375. Nature of the data set: Cytotoxicity against human A-375 cells assessed as reduction in cell viability measured after 72 hrs by SRB assay. Conditions: A-375, 72 h. The format is functional, cell-based.
The test system of data set [3] is HT-29. Put plainly: Cytotoxicity against human HT-29 cells assessed as reduction in cell viability upto 30 uM measured after 72 hrs by SRB assay. The format is functional, cell-based. Conditions: dose microM <=30, time 72.0 hrs. The essentials:
as §1

For data set [4], the system named is HT-29. Nature of the data set: Cytotoxicity against human HT-29 cells assessed as reduction in cell viability measured after 72 hrs by SRB assay. As to conditions: HT-29, 72 h. In kind it is functional, cell-based.
Data set [5] deals with MCF7. Nature of the data set: Cytotoxicity against human MCF7 cells assessed as reduction in cell viability upto 30 uM measured after 72 hrs by SRB assay. The format is functional, cell-based. Conditions: dose microM <=30, time 72.0 hrs. The essentials:
as §1

Data set [6] has as its system MCF7. Nature of the data set: Cytotoxicity against human MCF7 cells assessed as reduction in cell viability measured after 72 hrs by SRB assay. Conditions: MCF7, 72 h. The format is functional, cell-based.
Data set [7] concerns A2780. Nature of the data set: Cytotoxicity against human A2780 cells assessed as reduction in cell viability upto 30 uM measured after 72 hrs by SRB assay. In kind it is functional, cell-based. As to conditions: dose microM <=30, time 72.0 hrs. The procedure, abridged:
as §1

Data set [8] has as its system A2780. Nature of the data set: Cytotoxicity against human A2780 cells assessed as reduction in cell viability measured after 72 hrs by SRB assay. Conditions: A2780, 72 h. In kind it is functional, cell-based.
In data set [9] the test system is FaDu. Put plainly: Cytotoxicity against human FaDu cells assessed as reduction in cell viability upto 30 uM measured after 72 hrs by SRB assay. Conditions: dose microM <=30, time 72.0 hrs. In kind it is functional, cell-based. The procedure, abridged: as §1
In data set [10] the test system is FaDu. Nature of the data set: Cytotoxicity against human FaDu cells assessed as reduction in cell viability measured after 72 hrs by SRB assay. The format is functional, cell-based.
Data set [11] has as its system NIH3T3. Nature of the data set: Cytotoxicity against mouse NIH3T3 cells assessed as reduction in cell viability upto 30 uM measured after 72 hrs by SRB assay. In kind it is cell-based. Conditions: nih3t3, 72 h. The procedure, abridged:
as §1

Data set [12] deals with NIH3T3. Nature of the data set: Cytotoxicity against mouse NIH3T3 cells assessed as reduction in cell viability measured after 72 hrs by SRB assay. The format is cell-based. As to conditions: NIH3T3, 72 h. The essentials:
as §1

Data set [13] deals with HEK293. Put plainly: Cytotoxicity against human HEK293 cells assessed as reduction in cell viability upto 30 uM measured after 72 hrs by SRB assay. In kind it is cell-based. Conditions: hek293, 72 h. The procedure, abridged: as §1
A short description of data set [14]: Drug uptake in human A-375 cells measured after 24 hrs by fluorescence imaging analysis. In kind it is ADME, cell-based. As to conditions: a-375, 24 h. The essentials:
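Fluorescence imaging of cells after a prolonged 24 h incubation with compound, to judge entry into the cells.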

Structures are written as SMILES. Active and inactive are the calls of the source. The rule behind the calls is not given here.

`CC1=CC(C)=C(C(=O)[O-])C2=N[N+]3(CCOCC3)CN12`: the outcome in data set [1], in data set [3], in data set [5], in [7] and in data set [9] was inactive. Also, the concentration for a half-maximal effect (EC50) in data set [2], in data set [4], in [6], in [8], in data set [10] and in data set [12] was over 30 µM in each case. Further, the Activity result in data set [11] and in data set [13] was “Non-Toxic” each time. Further, the Drug uptake entry in [14] is reported as “Not Active”.

For the molecule `CC[N+]1(CC)CN2C(=N1)C(C(=O)NCCNC(=O)[C@]13CC[C@@H](C(C)=O)[C@@H]1C1=CC[C@@H]4[C@@]5(C)CC[C@H](OC(C)=O)C(C)(C)[C@@H]5CC[C@@]4(C)[C@]1(C)CC3)=Cc1ccccc12`, the EC50 in data set [2] was 16.6 µM; in data set [4], over 30 µM; in data set [6], 15.7 µM; in [8] it was 20.8 µM; in [10], 16.1 µM; in [12], 21.3 µM.

For `CCCCCCCCCCCC[N+]1(CCCCCCCCCCCC)CN2C(C)=CC(C)=C(C(=O)[O-])C2=N1`, the outcome in data set [1], in [3], in [5], in data set [7] and in data set [9] was inactive. For the same molecule, the EC50 in data set [2], in data set [4], in [6], in data set [8], in data set [10] and in data set [12] was over 30 µM each time. The Activity entry in data set [11] and in data set [13] was “Non-Toxic” throughout. Also, the Drug uptake entry in data set [14] is on record as “Not Active”.

As for `CC[N+]1(CC)CN2C(=N1)C(C(=O)N1CCN(C(=O)[C@]34CC[C@@H](C(C)=O)[C@@H]3C3=CC[C@@H]5[C@@]6(C)CC[C@H](OC(C)=O)C(C)(C)[C@@H]6CC[C@@]5(C)[C@]3(C)CC4)CC1)=Cc1ccccc12`, the EC50 in data set [2] came out at 15 µM; in data set [4] it was 22.2 µM; in [6], 13.2 µM; in data set [8] it was 10.9 µM; in data set [10], 13.3 µM; in data set [12] it was 3 µM.

`CCCCCC[N+]1(CCCCCC)CN2C(C)=CC(C)=C(C(=O)[O-])C2=N1`: the result in [1], in [3], in [5], in data set [7] and in data set [9] was inactive. Also, the EC50 in [2], in [4], in data set [6], in data set [8], in data set [10] and in data set [12] was over 30 µM each time. Moreover, the Activity result in data set [11] and in [13] was “Non-Toxic” each time. Moreover, the Drug uptake result in data set [14] was “Not Active”.

As for `CC[N+]1(CC)CN2C(C)=CC(C)=C(C(=O)[O-])C2=N1`, the outcome in [1], in data set [3], in data set [5], in data set [7] and in data set [9] was inactive. Also, the EC50 in [2], in data set [4], in [6], in data set [8], in data set [10] and in [12] was over 30 µM throughout. Further, the Activity entry in data set [11] and in data set [13] was “Non-Toxic” throughout. In data set [14], the Drug uptake entry is “Not Active”.

`CC[N+]1(CC)CN2C(=N1)C(C(=O)NCCNC(=O)[C@]13CC[C@@H](C)[C@H](C)[C@H]1C1=CC[C@@H]4[C@@]5(C)CC[C@H](OC(C)=O)C(C)(C)[C@@H]5CC[C@@]4(C)[C@]1(C)CC3)=Cc1ccccc12`: the concentration for a half-maximal effect (EC50) worked out at 13.8 µM in data set [2]; 22.1 µM in [4]; 11.7 µM in data set [6]; 11.2 µM in data set [8]; 10.2 µM in data set [10]; 3.6 µM in [12].

For the molecule `COc1cccc2c1C(=O)c1c(O)c3c(c(O)c1C2=O)C[C@@](O)(C(=O)CO)C[C@@H]3O[C@H]1C[C@H](N)[C@H](O)[C@H](C)O1` [DOXORUBICIN], the concentration for a half-maximal effect (EC50) stood at 0.9 µM in data set [4], 1.1 µM in [6], 0.01 µM in data set [8] and 0.4 µM in [12].

`CC1=CC(C)=C(C(=O)[O-])C2=N[N+](C)(C)CN12`: the result in data set [1], in data set [3], in data set [5], in data set [7] and in data set [9] was inactive. Also, the EC50 in data set [2], in data set [4], in data set [6], in data set [8], in data set [10] and in data set [12] was over 30 µM throughout. Further, the Activity entry in data set [11] and in [13] was “Non-Toxic” throughout. Further, the Drug uptake entry in data set [14] is listed as “Not Active”.

As for `C=C(C)[C@@H]1CC[C@]2(C(=O)N3CCN(C(=O)C4=C(C)C=C(C)N5C[N+](CC)(CC)N=C45)CC3)CC[C@]3(C)[C@H](CC[C@@H]4[C@@]5(C)CC[C@H](OC(C)=O)C(C)(C)[C@@H]5CC[C@]43C)[C@@H]12`, the EC50 in [2] is 26.2 µM; in [4] it was over 30 µM; in data set [6], 26.3 µM; in data set [8], 21.6 µM; in [10] it was over 30 µM; in [12], 22.4 µM.

Regarding `CC[N+]1(CC)CN2C(=N1)C(C(=O)N1CCN(C(=O)[C@]34CCC(C)(C)C[C@H]3C3=CC[C@@H]5[C@@]6(C)CC[C@H](OC(C)=O)C(C)(C)[C@@H]6CC[C@@]5(C)[C@]3(C)CC4)CC1)=Cc1ccccc12`, the EC50 in data set [2] was determined as 21.4 µM; in data set [4], 26.2 µM; in data set [6], 19.8 µM; in [8] it was 21.4 µM; in [10], 18.1 µM; in [12], 18.4 µM.

In the case of `CC[N+]1(CC)CN2C(=N1)C(C(=O)N1CCN(C(=O)[C@]34CC[C@@H](C)[C@H](C)[C@H]3C3=CC[C@@H]5[C@@]6(C)CC[C@H](OC(C)=O)C(C)(C)[C@@H]6CC[C@@]5(C)[C@]3(C)CC4)CC1)=Cc1ccccc12`, the EC50 in data set [2] is 21.4 µM; in data set [4], over 30 µM; in data set [6], 10.2 µM; in data set [8], 9 µM; in data set [10] it was 18.3 µM; in data set [12] it was over 30 µM.

On to `CC[N+]1(CC)CN2C(=N1)C(C(=O)[O-])=Cc1ccccc12`, for which the Drug uptake entry in [14] is given as “Not Active”.

As for `CC[N+]1(CC)CN2C(=N1)C(C(=O)NCCNC(=O)[C@]13CCC(C)(C)C[C@H]1C1=CC[C@@H]4[C@@]5(C)CC[C@H](OC(C)=O)C(C)(C)[C@@H]5CC[C@@]4(C)[C@]1(C)CC3)=Cc1ccccc12`, the EC50 in data set [2] was found to be 19 µM; in [4], 25 µM; in data set [6], 21.8 µM; in data set [8] it was 24.2 µM; in [10] it was 27.1 µM; in data set [12], 28.5 µM.
